This note sets out measurements from ChEMBL document CHEMBL2406928, “Discovery of novel insulin-like growth factor-1 receptor inhibitors with unique time-dependent binding kinetics” (ACS Med Chem Lett, 2013).

By clearance is commonly meant a measure of how efficiently the substance is removed, as volume per time. Low values mean a low capacity for elimination, high ones a high capacity for elimination. The Cmax is the peak of the concentration-time curve. The term Tmax denotes the time from dosing to the highest level. For orientation: bioavailability means dose-corrected exposure relative to a reference, in per cent. A high value points to much systemic uptake.

Calls of active or inactive are those of the source. The calls are words filed in the database; no cut-off is given here.

Data set [1] in a line: Antitumor activity against human GEO cells xenografted in nu/nu CD1 mouse assessed as tumor growth inhibition at 2 mg/kg, po q7d administered for 14 days measured twice per week relative to vehicle-treated control. As to conditions: 336 h, read-out: TGI. For orientation: A xenograft is tissue or cells of one species grown in another, often human tumour cells in immunodeficient mice.

A short description of data set [2]: Clearance in CD1 mouse at 5 mg/kg, iv. It counts as ADME, organism-based. Set-up: dose 5 mg/kg, route intravenous. As to conditions: in vivo.
Data set [3] can be described thus: Cmax in CD1 mouse at 2.5 mg/kg, po. It counts as ADME, organism-based. Set-up: dose 2.5 mg/kg, route oral. As to conditions: in vivo.
A short description of data set [4]: Tmax in CD1 mouse at 2.5 mg/kg, po. It counts as ADME, organism-based. Details: dose 2.5 mg/kg, route oral. As to conditions: in vivo.
Data set [5] can be described thus: Oral bioavailability in CD1 mouse at 2.5 mg/kg. It counts as ADME, organism-based. As to conditions: plasma.
Data set [6] deals with Mus musculus. Put plainly: In vivo inhibition of IGF-1R phosphorylation in human GEO cells xenografted in nu/nu CD1 mouse at 2 mg/kg, po measured up to 48 hrs relative to control. It counts as functional. The method in brief: (§1)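 Single oral dose of 2 mg/kg to mice bearing GEO colon cancer xenografts (IGF-1R/IGF-II autocrine loop). Phosphorylation of IGF-1R and of IR in tumors followed over time up to 48 h after dosing, expressed as inhibition versus control.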

A short description of data set [7]: Aqueous solubility of the compound. It counts as physicochemical. The note with it: buffer.
Data set [8] in a line: Volume of distribution at steady state in CD1 mouse at 5 mg/kg, iv. It counts as ADME, organism-based. Details: dose 5 mg/kg, route intravenous. The note with it: in vivo, read-out: Vdss.
Data set [9] is described as follows: Plasma concentration in CD1 mouse at 2.5 mg/kg, po measured at 8 hrs. It counts as ADME, organism-based. Set-up: dose 2.5 mg/kg, route oral.
In data set [10] the test system is Mus musculus. Nature of the data set: In vivo inhibition of IR phosphorylation in human GEO cells xenografted in nu/nu CD1 mouse at 2 mg/kg, po measured up to 48 hrs relative to control. It counts as functional. The procedure, abridged: as §1
Another data set relates to GEO. Put plainly: (§2) Antitumor activity against human GEO cells xenografted in nu/nu CD1 mouse assessed as tumor growth inhibition administered as intermittent dosing regimen relative to vehicle-treated control. It counts as functional.
Data set [11] in a line: Plasma concentration in CD1 mouse at 2.5 mg/kg, po measured at 24 hrs. It counts as ADME, organism-based. Details: dose 2.5 mg/kg, route oral.
Data set [12] addresses Insulin-like growth factor 1 receptor (Homo sapiens) (UniProt P08069).
Data set [13] is described as follows: Plasma concentration in CD1 mouse at 5 mg/kg, po measured at 24 hrs. It counts as ADME, organism-based. Set-up: dose 5 mg/kg, route oral.
The nature of data set [14]: Volume of distribution at steady state in CD1 mouse at 0.5 mg/kg, iv. It counts as ADME, organism-based. Set-up: dose 0.5 mg/kg, route intravenous. As to conditions: in vivo, read-out: Vdss.
The nature of data set [15]: Tmax in CD1 mouse at 5 mg/kg, po. It counts as ADME, organism-based. Set-up: dose 5 mg/kg, route oral. The note with it: in vivo.
The nature of data set [16]: Oral bioavailability in CD1 mouse at 5 mg/kg. It counts as ADME, organism-based. The note with it: plasma.
A short description of data set [17]: as §2. It counts as functional.
Data set [18] can be described thus: Clearance in CD1 mouse at 0.5 mg/kg, iv. It counts as ADME, organism-based. Details: dose 0.5 mg/kg, route intravenous. As to conditions: in vivo.
Data set [19] can be described thus: Cmax in CD1 mouse at 5 mg/kg, po. It counts as ADME, organism-based. Details: dose 5 mg/kg, route oral. As to conditions: in vivo.
The nature of data set [20]: Antitumor activity against human GEO cells xenografted in nu/nu CD1 mouse assessed as tumor growth inhibition at 5 mg/kg, po qd administered for 14 days measured twice per week relative to vehicle-treated control. It counts as functional. As to conditions: 336 h, read-out: TGI. The procedure, abridged:
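GEO human colon cancer xenografts in mice; oral dosing at 5 mg/kg once daily, days 1–14. Tumor volumes expressed as mean percentage of initial volume ± SE; TGI calculated relative to vehicle-treated group.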

A short description of data set [21]: Plasma concentration in CD1 mouse at 5 mg/kg, po measured at 8 hrs. It counts as ADME, organism-based. Details: dose 5 mg/kg, route oral.

Insulin-like growth factor 1 receptor (Homo sapiens), sequence (P08069 31-736 limits assumed): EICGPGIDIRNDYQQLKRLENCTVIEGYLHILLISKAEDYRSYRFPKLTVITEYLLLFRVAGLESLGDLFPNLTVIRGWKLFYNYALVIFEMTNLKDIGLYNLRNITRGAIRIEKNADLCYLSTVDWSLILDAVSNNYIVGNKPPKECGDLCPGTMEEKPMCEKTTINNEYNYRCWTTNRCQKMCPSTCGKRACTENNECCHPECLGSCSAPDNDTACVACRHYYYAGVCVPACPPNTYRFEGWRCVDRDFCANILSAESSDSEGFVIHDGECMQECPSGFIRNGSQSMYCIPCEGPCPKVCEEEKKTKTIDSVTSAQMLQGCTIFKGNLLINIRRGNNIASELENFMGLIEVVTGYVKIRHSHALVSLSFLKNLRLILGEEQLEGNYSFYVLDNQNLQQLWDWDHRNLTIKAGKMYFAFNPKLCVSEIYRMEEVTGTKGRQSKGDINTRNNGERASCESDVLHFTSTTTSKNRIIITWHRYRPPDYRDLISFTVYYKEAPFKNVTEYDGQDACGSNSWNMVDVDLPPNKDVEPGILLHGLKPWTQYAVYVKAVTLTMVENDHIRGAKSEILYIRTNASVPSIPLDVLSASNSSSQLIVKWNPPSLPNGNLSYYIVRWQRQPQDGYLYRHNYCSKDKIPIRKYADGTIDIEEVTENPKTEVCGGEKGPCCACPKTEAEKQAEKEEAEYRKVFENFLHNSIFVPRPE
Insulin-like growth factor 1 receptor (Homo sapiens), sequence (P08069 741-1367 limits assumed): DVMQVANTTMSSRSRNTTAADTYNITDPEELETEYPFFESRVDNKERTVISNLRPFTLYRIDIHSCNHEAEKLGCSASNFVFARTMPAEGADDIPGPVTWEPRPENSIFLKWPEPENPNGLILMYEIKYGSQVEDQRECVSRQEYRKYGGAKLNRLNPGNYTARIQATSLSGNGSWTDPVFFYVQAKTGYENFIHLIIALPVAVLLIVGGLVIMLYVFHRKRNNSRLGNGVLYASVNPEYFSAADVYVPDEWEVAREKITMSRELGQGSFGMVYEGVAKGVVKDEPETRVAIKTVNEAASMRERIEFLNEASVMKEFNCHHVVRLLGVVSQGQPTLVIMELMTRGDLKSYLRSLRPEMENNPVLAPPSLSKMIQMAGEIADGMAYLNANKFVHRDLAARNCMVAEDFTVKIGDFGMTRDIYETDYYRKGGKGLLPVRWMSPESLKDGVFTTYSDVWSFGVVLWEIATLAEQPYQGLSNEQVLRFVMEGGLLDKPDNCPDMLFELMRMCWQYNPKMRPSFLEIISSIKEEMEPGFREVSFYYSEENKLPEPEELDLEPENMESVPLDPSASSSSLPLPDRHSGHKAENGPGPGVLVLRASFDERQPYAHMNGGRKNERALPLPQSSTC

On to `CCOc1cc(-c2ccccc2)nc2cc(-c3nc([C@H]4C[C@@](C)(O)C4)n4ccnc(N)c34)ccc12`, for which the inhibition in vivo at 2 mg/kg in data set [1] was 66%; in the data set on Mus musculus [6], 80%; in the data set on Mus musculus [10] it was 80%. In data set [2], this molecule returned a clearance of 5 mL/min/kg. For the same molecule, in data set [3], the Cmax was 2200 nM. For the same molecule, the Tmax in [4] came out at 30 min. Further, the bioavailability in data set [5] was 63%. In data set [7], the solubility result is “soluble”. Further, in data set [8], the Vd was determined as 1.5 L/kg. The molecule further gave a concentration at 8 h in data set [9] of 320 nM. Also, the TGI entry with GEO is “Active”. The same molecule displayed a concentration at 24 h in [11] of less than 30 nM.
`C[C@]1(O)C[C@@H](c2nc(-c3ccc4ccc(-c5ccccc5)nc4c3)c3c(N)nccn32)C1` registered a T1/2 in data set [12] of 12 min.
Regarding `COc1cc(-c2ccccc2)nc2cc(-c3nc([C@H]4C[C@@](C)(O)C4)n4ccnc(N)c34)ccc12`, the concentration at 24 h in [13] is less than 30 nM. Also, in data set [14], the Vd was 2.4 L/kg. Besides, the Tmax in data set [15] worked out at 30 min. The molecule also displayed a bioavailability in [16] of 74%. Moreover, the TGI in data set [17] is listed as less than 50%. For the same molecule, the clearance in data set [18] was determined as 17 mL/min/kg. Besides, the Cmax in data set [19] is 3.2 µM. Besides, the inhibition in vivo at 5 mg/kg in [20] was found to be 64%. In addition, the concentration at 8 h in [21] turned out to be 280 nM.
